Screening data from PubChem.
Only some compounds are listed: those with a hit (about 4.1% of all), similar ones and a draw of the others.
KCNQ1 block = inhibitors of human KCNQ1 potassium channel; P51787; CHO-K1 KCNQ1, FluxOR thallium flux fluorescence; hits give high values; B-score at 10 µM; 1.3% of 310,000 active;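 active = compounds whose thallium flux B-score, printed positive for inhibition, exceeds three library SD while starting fluorescence stays within three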;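 note: channel opened by potassium depolarization with thallium stimulus after 20 min compound exposure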
hERG protect = hERG (human) protection from proarrhythmic block; Q12809; CHO-hERG, FluxOR thallium flux, dofetilide IC70 present; activation (rescue from dofetilide block), less the hit threshold, % at 10 µM; 0.51% of 310,000 active;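 active = activation above the mean of controls blocked by dofetilide plus 5 SD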;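 note: thallium influx through hERG after potassium depolarization seen as dye fluorescence rise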
KCNK3 block = human KCNK3 channel inhibition, primary screen. 0.84% of 340,000 active. B-score at 10 µM. O14649. AID 602410. CHO-KCNK3 thallium flux, FluxOR fluorescence; hits give low values;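 active = B-score under library mean minus 4 SD, starting fluorescence ratio at most library mean plus 5 SD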;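 note: more negative B-score means stronger inhibition of thallium flux through KCNK3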
Target sequence (O14649 whole entry, looked up): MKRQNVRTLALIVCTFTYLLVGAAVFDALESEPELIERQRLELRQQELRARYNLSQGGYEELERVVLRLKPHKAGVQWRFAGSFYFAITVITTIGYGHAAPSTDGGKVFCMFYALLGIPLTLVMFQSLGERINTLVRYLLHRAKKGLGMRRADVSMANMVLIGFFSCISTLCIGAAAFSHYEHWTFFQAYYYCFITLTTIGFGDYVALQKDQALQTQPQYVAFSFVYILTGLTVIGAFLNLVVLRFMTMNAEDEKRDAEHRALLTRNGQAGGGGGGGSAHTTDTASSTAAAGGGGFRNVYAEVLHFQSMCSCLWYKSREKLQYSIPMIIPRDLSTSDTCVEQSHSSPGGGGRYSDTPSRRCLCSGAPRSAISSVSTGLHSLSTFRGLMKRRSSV
KCC2 mod = modulators of human KCC2 chloride dependent transport; 2.2% of 190,000 active; AID 1456; B-score of Tl+ flux slope (higher = more flux/activation; lower = inhibition) at 10 µM; KCC2 cells, thallium flux FluoZin-2 fluorescence; Q9H2X9;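 active = thallium flux slope and its plate-corrected score both differing from the plate sample mean at a set confidence after two filtering rounds, in either direction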;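 note: slope of fluorescence scaled to starting intensity during 10 to 20 s after thallium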
KCNQ1 pot = potentiators or activators of human KCNQ1 potassium channel; AID 2648; 0.35% of 310,000 active; B-score at 10 µM; CHO-K1 KCNQ1, thallium flux FluxOR fluorescence; hits give high values; P51787;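 active = fluorescence ratio B-score, a plate-corrected score, at least three library SD, with initial intensity B-score within 5 SD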
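assay system = KCNQ1-transfected CHO-K1 cells | medium = assay buffer with matched DMSO | probe or stimulus = depolarizing K+/Tl+ stimulus, K2SO4 and Tl2SO4 each 12.5 mM in 5x stock | dosing = single dose | incubation = dye 90 min, compound 20 min, room temperature | detection = kinetic FluxOR fluorescence, 10 s baseline plus 110 s post-stimulus | evaluation = ratio B score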
KCNK9 block = inhibitors of human KCNK9 two-pore domain potassium channel; Q9NPC2; HEK293 KCNK9, FluxOR thallium flux fluorescence; hits give low values; B-score at 10 µM; AID 488922; 1.2% of 310,000 active;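 active = ratio B-score over 3 SD below the library mean, with starting fluorescence within 5 SD of its mean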;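 note: negative B-score means less thallium flux so channel inhibition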
Of the large screens only hits and unclear results are named; the others gave an inactive call.

Cc1cc(OCc2ccc(C(=O)n3cccn3)o2)ccc1Cl	none
CC1CCN(C(=O)COC(=O)c2cc(Cl)c3c(c2)OCO3)CC1	none (no result: KCNQ1 block, hERG protect, KCC2 mod, KCNQ1 pot, KCNK9 block)
C/C(=N\NC(=O)c1cccnc1)c1ccc(Br)cc1	none (no result: KCC2 mod)
OC(CNCc1ccc(F)cc1)(c1ccc(F)cc1)c1ccc(F)cc1	KCNK9 block -6.6
O=C1NC[C@H](Cc2ccccc2)N(C[C@H]2CCCN2C[C@H](Cc2ccccc2)N2C[C@H](Cc3ccccc3)N(CC3CCCCCC3)C(=O)C2=O)C1=O	KCNK3 block -8.96 (no result: KCNQ1 block, hERG protect, KCC2 mod, KCNQ1 pot, KCNK9 block)
CNc1ccc(/C=C/C(=O)c2ccc(C)cc2)cc1[N+](=O)[O-]	none
O=C(Nc1ccncc1)C1CCN(S(=O)(=O)c2c(Cl)cccc2Cl)CC1	KCNK9 block -7 (no result: KCC2 mod)
Nc1cccc(N2C(=O)c3cccc4c(N)ccc(c34)C2=O)c1	KCNQ1 block 11 (no result: KCC2 mod)
O=C(CSc1nc2ccc(Nc3nc(N4CCCC4)nc(N4CCCC4)n3)cc2s1)NCc1ccco1	KCNQ1 block 8
CCOC(=O)N1CCN(C(=O)NC23CC4CC(CC(C4)C2)C3)CC1	KCC2 mod -3.4
CCOc1ccc(/C=C2\CCCc3c2nc2ccccc2c3C(=O)O)cc1OC	KCNQ1 block 19 (no result: KCC2 mod)
CC1Nc2ncnc(N3CCN(c4ccccc4)CC3)c2N(Cc2ccc(Br)cc2)C1=O (stereo not given)	KCNK9 block -6.7 (no result: KCC2 mod)
COc1ccccc1-n1c(SCC(=O)c2ccc(O)cc2O)nc2cc([N+](=O)[O-])ccc21	KCNQ1 block 6
CCCCN(CC)S(=O)(=O)c1ccc(C(=O)Nc2nnc(-c3ccccc3Cl)o2)cc1	none (no result: KCC2 mod)
Cc1nnc(NC(=O)C2CCCN(S(=O)(=O)Cc3ccccc3)C2)s1 (stereo not given)	none
Cc1ccc(S(=O)(=O)N(Cc2n[nH]c(=S)n2-c2ccccc2)c2cccc(Cl)c2)cc1	KCNQ1 block 6
O=C(N/C(=C\c1ccc(-c2ccccc2)o1)C(=O)N1CCOCC1)c1ccccc1	KCC2 mod -7.3 (no result: KCNQ1 block, hERG protect, KCNQ1 pot, KCNK9 block)
Cc1cccc(OCCn2nc(C(=O)O)c3ccccc3c2=O)c1	none
COC1(OC)C(/C=C/c2ccc(Cl)cc2)C(C#N)(C#N)C1(OC)OC (stereo not given)	KCNQ1 block 10
CCN(CC)C(=S)NC(=O)c1ccc(Cl)cc1Cl	hERG protect 13, KCC2 mod 12, KCNQ1 pot 17
COc1ccc(OC)c(S(=O)(=O)N2CCC(C(=O)Nc3ccccc3)CC2)c1	none
CN1C(=O)S/C(=C\c2ccccc2OCc2ccc(C(=O)O)cc2)C1=O	none
O=C(NCCCl)Nc1cc([N+](=O)[O-])ccc1Cl	none
O=C1N=C(N2CCC(Cc3ccccc3)CC2)S/C1=C/c1cn[nH]c1-c1ccccc1	KCNQ1 block 9
Cc1ccc(NC(=O)CCS(=O)(=O)c2cccc3nonc23)c(Br)c1	none (no result: KCC2 mod)
Cc1nsc2nc3c(F)c(F)c(F)c(F)c3cc12	none (no result: KCC2 mod)
O=S(=O)(Nc1ccc(O)c2ccccc12)c1ccc(Br)cc1	hERG protect 30 (no result: KCNK3 block, KCC2 mod)
CCN(CC(=O)Nc1ccccc1OC)C(=O)c1cc(-c2ccccc2)nn1-c1ccccc1	KCNQ1 block 7 (no result: KCC2 mod)
CC(/C=C(\NC(=O)c1ccccc1)C(=O)N=Nc1c(O)[nH]c2ccc(C)cc12)=C\c1ccccc1	KCNQ1 block 6
CCOc1ccc(-n2cc(-c3ccccc3)c3c(=S)nc[nH]c32)cc1	KCNQ1 pot 39 (no result: KCC2 mod)
COC(=O)CNC(c1ccccc1)c1cc(Br)ccc1NS(=O)(=O)c1ccccc1 (stereo not given)	KCNK9 block -6.6
O=C(Cn1c(=O)oc2cc(S(=O)(=O)N3CCc4ccccc43)ccc21)NC1CCCC1	KCNK9 block -8.76
CCC(C)c1ccc(NC(=O)c2[nH]c(C)c(C(C)=O)c2C)cc1 (stereo not given)	none (no result: KCC2 mod)
CC(C)NC(=O)/C(C#N)=C/c1ccc(N(C)C)o1	KCNQ1 block 7
COc1ccc(C(=O)c2ccc(Cl)cc2)c(OC)c1OC	none (no result: KCNQ1 block, hERG protect, KCC2 mod, KCNQ1 pot, KCNK9 block)
Cc1ccc(OCC(=O)NCCCNC(=O)c2ccccn2)cc1C	none (no result: KCC2 mod)
CC(/C=N/NC(=O)c1nnn(-c2nonc2N)c1CN(C)C)=C\c1ccco1	none
CC(NC(=O)C1CCCC1)c1ccc(Br)cc1 (stereo not given)	hERG protect 5.5 (no result: KCC2 mod)
